The results in this text go back to ChEMBL document CHEMBL1124086, “Inhibition of copper-dependent amine oxidases by some hydrazides of pyrrol-1-ylbenzoic and pyrrol-1-ylphenylacetic acids” (J Med Chem, 1988).

Assay [1] is filed under the species Rattus norvegicus. As to the kind of experiment: Brain mitochondrial activity measured at 120 min of incubation at 100 uM concentration. It is filed as functional. The essentials: (§1)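 Rat brain mitochondria isolated by differential centrifugation of homogenates in 0.25 M sucrose, pH 7.4, then suspended in 0.1 M phosphate buffer, pH 7.2, at 37 °C. Inhibitor added at zero time, then saturating 1 mM kynuramine added after the incubation period. MAO activity read fluorimetrically. Percent inhibition reported from three experiments in duplicate.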

The species named for assay [2] is Rattus norvegicus. As to the kind of experiment: Brain mitochondrial activity measured at 120 min of incubation at 1 uM concentration. It counts as functional. The method, boiled down:
as §1

A short description of assay [3]: Effect on placental diamine oxidase (0.1 uM) after 30 min of incubation at pH 7.2. The arrangement: species or system Homo sapiens. Conditions: read-out: I50. The method, boiled down:
(§2)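 Purified human placental diamine oxidase at 0.1 µM in 0.1 M phosphate buffer, pH 7.2, at 37 °C. Inhibitor added at zero time. After preincubation, saturating 3 mM p-[(dimethylamino)methyl]benzylamine added. Product aldehyde followed at 250 nm (E = 10.400 M-1 cm-1). I50 is the concentration giving 50% loss of activity. Two experiments in duplicate.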

The species named for assay [4] is Rattus norvegicus. As to the kind of experiment: Brain mitochondrial activity measured at 120 min of incubation at 10 uM concentration. It counts as functional. The essentials:
as §1

The species entered for assay [5] is Rattus norvegicus. As to the kind of experiment: Brain mitochondrial activity measured at 0 min of incubation at 100 uM concentration. It counts as functional. The method, boiled down: as §1
The species named for assay [6] is Rattus norvegicus. The assay is described as follows: Brain mitochondrial activity measured at 0 min of incubation at 1 uM concentration. It is filed as functional. The essentials:
as §1

Assay [7] in a line: Ki value measured for the inhibition of copper dependent amine oxidase in bovine plasma. It counts as cell-free. The essentials:
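Bovine plasma amine oxidase, 36 µg/mL (0.2 µM), in 0.1 M phosphate buffer, pH 7.2. Benzylamine at 0.5, 2.5 and 5 mM, with no preincubation. Rate measured as benzaldehyde formed per minute at 37 °C. Apparent Ki taken from Dixon plots.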

For assay [8], the species on record is Rattus norvegicus. The assay is described as follows: Brain mitochondrial activity measured at 0 min of incubation at 10 uM concentration. It counts as functional. The method, boiled down: as §1
Assay [9] in a line: Effect on placental diamine oxidase (0.1 uM) after 0 min of incubation at pH 7.2. Conditions: read-out: I50. The arrangement: species or system Homo sapiens. The method, boiled down:
as §2

Assay [10] in a line: Ki value measured for the inhibition of human placenta diamine oxidase. The essentials: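 Human placental diamine oxidase, 47 µg/mL (0.2 µM), in 0.1 M phosphate buffer, pH 7.2, with no preincubation. […] oxidation followed at 250 nm at 37 °C. Apparent Ki estimated from Dixon plots.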
Assay [11] can be described thus: Effect on plasma amine oxidase (0.1 uM) after 60 min of incubation at pH 7.2. It is filed as cell-free. Conditions: 1 h, read-out: I50. The method, boiled down: (§3)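 Purified bovine plasma amine oxidase at 0.1 µM in 0.1 M phosphate buffer, pH 7.2, at 37 °C. Inhibitor added at zero time and preincubated. Saturating 3 mM benzylamine then added and benzaldehyde formation read at 250 nm (E = 12.500 M-1 cm-1). I50 is the concentration halving activity. Two experiments in duplicate.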

Assay [12] is described as follows: Effect on plasma amine oxidase (0.1 uM) after 30 min of incubation at pH 7.2. It counts as cell-free. Conditions: 0.5 h, read-out: I50. The method, boiled down:
as §3

Assay [13] can be described thus: Effect on plasma amine oxidase (0.1 uM) after 0 min of incubation at pH 7.2. It is filed as cell-free. Conditions: 0 h, read-out: I50. The essentials:
as §3

Assay [14] can be described thus: Effect on plasma amine oxidase (0.1 uM) after 15 min of incubation at pH 7.2. Conditions: 0.25 h, read-out: I50. It counts as cell-free. The essentials: as §3

pIC50, pKi: −log10 of the molar value.

A word on the Inhibition: it is how much of the control response was suppressed. A word on the pKi: it is −log10 of the Ki, conventionally taken in molar units. High values mean a small Ki, low ones a large Ki. Turning to `NNC(=O)c1ccccc1-n1cccc1`, the Inhibition in the assay filed under Rattus norvegicus [1] came out at 6%; in the assay listed under Rattus norvegicus [2], 3%; in the assay listed under Rattus norvegicus [4], 5%; in the assay listed under Rattus norvegicus [5], 0%; in the assay filed under Rattus norvegicus [6], 0%; in the assay listed under Rattus norvegicus [8], 0%. The pIC50 in assay [3] and in assay [9] was 4.00 each time. In addition, the pKi in assay [7] is 3.52; in assay [10] it was 3.60.
With `CC(C)=NNC(=O)Cc1ccc(-n2cccc2)cc1`, the Inhibition in the assay listed under Rattus norvegicus [1] was 18%; in the assay filed under Rattus norvegicus [2] it was 12%; in the assay listed under Rattus norvegicus [4] it was 12%; in the assay filed under Rattus norvegicus [5], 0%; in the assay filed under Rattus norvegicus [6], 0%; in the assay listed under Rattus norvegicus [8], 0%. For the same compound, the pIC50 in assay [3] was 5.00; in assay [9], 4.30. Besides, the pKi in [7] is 6.10; in assay [10] it was 5.00.
In the case of `NNC(=O)Cc1ccc(-n2cccc2)cc1`, the Inhibition in the assay listed under Rattus norvegicus [1] stood at 9%; in the assay listed under Rattus norvegicus [2] it was 2%; in the assay filed under Rattus norvegicus [4], 4%; in the assay listed under Rattus norvegicus [5] it was 6%; in the assay filed under Rattus norvegicus [6], 0%; in the assay listed under Rattus norvegicus [8], 0%. The pIC50 in assay [3] and in [9] was 5.00 each time. Moreover, the pKi in assay [7] was 6.30; in assay [10], 5.00.
Turning to `NNC(=O)c1cccc(-n2cccc2)c1`, the Inhibition is 8% in the assay filed under Rattus norvegicus [1]; 0% in the assay filed under Rattus norvegicus [2]; 5% in the assay filed under Rattus norvegicus [4]; 0% in the assay filed under Rattus norvegicus [5]; 0% in the assay filed under Rattus norvegicus [6]; 0% in the assay filed under Rattus norvegicus [8]. The pIC50 in assay [3] and in assay [9] was 4.00 in each case. Also, the pKi was 4.07 in assay [7] and 3.96 in assay [10].
As for `NNC(=O)c1ccncc1` [ISONIAZID], the Inhibition in the assay filed under Rattus norvegicus [1] was 22%; in the assay listed under Rattus norvegicus [2] it was 16%; in the assay filed under Rattus norvegicus [4], 16%; in the assay listed under Rattus norvegicus [5], 19%; in the assay filed under Rattus norvegicus [6], 12%; in the assay filed under Rattus norvegicus [8], 14%. In addition, the pIC50 in assay [11] was 5.30; in [12], 5.00; in [13], 4.00; in assay [14] it was 5.00.
Turning to `NNC(=O)Cc1cccc(-n2cccc2)c1`, the Inhibition amounted to 15% in the assay listed under Rattus norvegicus [1]; 0% in the assay filed under Rattus norvegicus [2]; 3% in the assay filed under Rattus norvegicus [4]; 3% in the assay filed under Rattus norvegicus [5]; 0% in the assay listed under Rattus norvegicus [6]; 2% in the assay filed under Rattus norvegicus [8]. For the same compound, the pIC50 in [3] was 5.00; in assay [9], 4.30. The pKi in assay [7] was 6.15; in assay [10], 4.00.
Consider `Cc1ccc(C)n1-c1ccc(CC(=O)NN)cc1`, for which the Inhibition in the assay filed under Rattus norvegicus [1] came to 3%; in the assay filed under Rattus norvegicus [2], 0%; in the assay listed under Rattus norvegicus [4], 0%; in the assay filed under Rattus norvegicus [5] it was 2%; in the assay listed under Rattus norvegicus [6], 0%; in the assay listed under Rattus norvegicus [8] it was 0%. Besides, the results for the pIC50 in assay [3] and in assay [9] were 4.30 and 4.00, respectively. The pKi in assay [7] was 5.00.
With `NNC(=O)c1ccc(-n2cccc2)cc1`, the Inhibition in the assay listed under Rattus norvegicus [1] came to 18%; in the assay filed under Rattus norvegicus [2] it was 2%; in the assay listed under Rattus norvegicus [4] it was 16%; in the assay listed under Rattus norvegicus [5] it was 0%; in the assay filed under Rattus norvegicus [6], 0%; in the assay listed under Rattus norvegicus [8] it was 0%. Further, the pIC50 was 4.30 in assay [3] and 3.70 in assay [9]. The pKi was 4.10 in [7] and 4.00 in [10].
